From ChEMBL document CHEMBL1129298, “Nonpeptide angiotensin II receptor antagonists: synthesis, biological activities, and structure-activity relationships of imidazole-5-carboxylic acids bearing alkyl, alkenyl, and hydroxyalkyl substituents at the 4-position and their related compounds” (J Med Chem, 1996)

What was measured:
[1] = molecular target: T1, Type-1 angiotensin II receptor (Bos taurus, UniProt P25104); experiment: In vitro for inhibition of [125I]-angiotensin II (0.1 nM) binding to angiotensin II receptor type 1 in membrane fractions of bovine adrenal cortex; format: tissue-based
T1 sequence (P25104 whole entry): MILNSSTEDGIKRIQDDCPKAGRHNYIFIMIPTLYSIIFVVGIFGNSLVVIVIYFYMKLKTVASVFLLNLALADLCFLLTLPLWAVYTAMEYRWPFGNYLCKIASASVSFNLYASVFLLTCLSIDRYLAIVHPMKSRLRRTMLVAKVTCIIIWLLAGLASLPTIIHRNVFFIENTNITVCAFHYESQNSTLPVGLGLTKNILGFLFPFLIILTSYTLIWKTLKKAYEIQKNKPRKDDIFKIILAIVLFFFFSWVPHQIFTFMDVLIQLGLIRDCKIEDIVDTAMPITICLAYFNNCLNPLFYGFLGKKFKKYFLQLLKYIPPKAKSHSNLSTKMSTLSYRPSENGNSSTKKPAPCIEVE

[2] = molecular target: Angiotensin II receptor (Rattus norvegicus) (UniProt P29089+P25095+P35351); experiment: In vivo inhibitory activity against angiotensin II induced pressor response in anesthetized normotensive rats; format: functional, organism-based
Method in brief: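 Male Wistar-Imamichi rats (300–400 g) under inactin (100 mg/kg ip), with femoral arterial and venous cannulae. AII 50 ng/kg iv every 10 min until responses were constant. Compound in DMSO was then given iv and AII re-injected 2 min later.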

[3] = test system: Rattus norvegicus; experiment: Inhibitory activity against AII-Induced Pressor response at 1 mg/kg at 1 hr; format: functional
Method in brief: (§1)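 Male Wistar-Imamichi rats (300–400 g) cannulated under pentobarbital (50 mg/kg ip), fasted 24 h, tested conscious the next day. AII 50 ng/kg iv was repeated until constant, then compound in 50% aqueous DMF given orally. AII was repeated over 8 h, and mean blood pressure response inhibition (%) was recorded at 1, 3, 6 h. n = 3–5.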

[4] = test system: Rattus norvegicus; experiment: Inhibitory activity against AII-Induced Pressor response at 1 mg/kg at 3 hour; format: functional; conditions: Rattus norvegicus, 3 h; method in brief: as §1
[5] = test system: Rattus norvegicus; experiment: Inhibitory activity against AII-Induced Pressor response at 1 mg/kg at 6 hour; format: functional; conditions: Rattus norvegicus, 6 h, dose 1 mg/kg; method in brief: as §1
[6] = test system: Rattus norvegicus; experiment: Inhibitory activity against AII-Induced Pressor response at 10 mg/Kg at 3 hour; format: functional; method in brief: as §1
[7] = test system: Rattus norvegicus; experiment: Inhibitory activity against AII-Induced Pressor response at 10 mg/Kg at 6 hour; format: functional; method in brief: as §1
[8] = test system: Rattus norvegicus; experiment: Inhibitory activity against AII-Induced Pressor response at 3 mg/Kg at 1 hr; format: functional; method in brief: as §1
[9] = test system: Rattus norvegicus; experiment: Inhibitory activity against AII-Induced Pressor response at 3 mg/Kg at 3 hour; format: functional; method in brief: as §1
[10] = test system: Rattus norvegicus; experiment: Inhibitory activity against AII-Induced Pressor response at 3 mg/Kg at 6 hour; format: functional; method in brief: as §1
[11] = test system: Rattus norvegicus; experiment: Inhibitory activity against AII-Induced Pressor response at 10 mg/Kg at 1 hr; format: functional; method in brief: as §1
[12] = test system: Rattus norvegicus; experiment: Inhibitory activity against AII-Induced Pressor response at 1 mg/Kg at 1 hr; format: functional; method in brief: as §1
[13] = test system: Rattus norvegicus; experiment: Inhibitory activity against AII-Induced Pressor response at 1 mg/Kg at 3 hour; format: functional; method in brief: as §1
[14] = test system: Rattus norvegicus; experiment: Inhibitory activity against AII-Induced Pressor response at 1 mg/Kg at 6 hour; format: functional; method in brief: as §1
[15] = test system: Rattus norvegicus; experiment: Inhibitory activity against AII-Induced Pressor response at 0.3 mg/Kg at 1 hr; format: functional; method in brief: as §1
[16] = test system: Rattus norvegicus; experiment: Inhibitory activity against AII-Induced Pressor response at 0.3 mg/Kg at 3 hour; format: functional; method in brief: as §1
[17] = test system: Rattus norvegicus; experiment: Inhibitory activity against AII-Induced Pressor response at 0.3 mg/Kg at 6 hour; format: functional; method in brief: as §1

Compound CCCc1nc(C)c(C(=O)O)n1Cc1ccc(-c2ccccc2-c2nn[nH]n2)cc1 has an IC50 [1] of 11 nM and an ID50 [2] of 0.028 mg/kg.

In the case of CCCc1nc(C(C)(C)O)c(C(=O)O)n1Cc1ccc(-c2ccccc2C(=O)OCOC(=O)C(C)(C)C)cc1, the inhibition in vivo at 1 mg/kg [3] is reported as 20%, the inhibition in vivo at 1 mg/kg [4] is reported as 35% and the inhibition in vivo at 1 mg/kg [5] is reported as 40%.

CCCCc1nc(C(C)(C)O)c(C(=O)O)n1Cc1ccc(-c2ccccc2-c2nn[nH]n2)cc1 showed an ID50 [2] of 0.017 mg/kg.

CCCc1nc(C(C)(C)O)c(C(=O)OCC)n1Cc1ccc(-c2ccccc2C(=O)O)cc1 showed an IC50 [1] of 600 nM, an ID50 [2] of 1.2 mg/kg and an inhibition in vivo at 10 mg/kg [6] of 70%. For the same compound, the inhibition in vivo at 10 mg/kg [7] was 75%, the inhibition in vivo at 3 mg/kg [8] was 26% and the inhibition in vivo at 3 mg/kg [9] was 28%. The inhibition in vivo at 3 mg/kg [10] was 25% and the inhibition in vivo at 10 mg/kg [11] was 40%.

Compound CCCc1nc(C(C)(C)O)c(C(=O)OC2OC(=O)c3ccccc32)n1Cc1ccc(-c2ccccc2C(=O)O)cc1 (configuration not stated) has an inhibition in vivo at 1 mg/kg [3] of 73%, an inhibition in vivo at 1 mg/kg [4] of 77% and an inhibition in vivo at 1 mg/kg [5] of 74%.

CCCc1nc(C(C)C)c(C(=O)O)n1Cc1ccc(-c2ccccc2-c2nn[nH]n2)cc1 showed an ID50 [2] of 0.014 mg/kg.

In the case of CCCc1nc(CC)c(C(=O)O)n1Cc1ccc(-c2ccccc2-c2nnn[nH]2)cc1, the IC50 [1] is reported as 12 nM.

Compound C=C(C)c1nc(CCC)n(Cc2ccc(-c3ccccc3C(=O)O)cc2)c1C(=O)O has an IC50 [1] of 270 nM and an ID50 [2] of 0.37 mg/kg.

Compound CCCc1nc(C(=O)O)c(CO)n1Cc1ccc(-c2ccccc2-c2nn[nH]n2)cc1 has an IC50 [1] of 4600 nM and an ID50 [2] of 1.7 mg/kg.

CCCc1nc(C(=O)O)cn1Cc1ccc(-c2ccccc2C(=O)O)cc1 showed an IC50 [1] of 45000 nM and an ID50 [2] of 8.2 mg/kg.

For CCCCc1nc(Cl)c(C(=O)O)n1Cc1ccc(-c2ccccc2-c2nn[nH]n2)cc1 [CARBOXYLIC ACID METABOLITE], the ID50 [2] was 0.1 mg/kg, the inhibition in vivo at 10 mg/kg [6] was 93% and the inhibition in vivo at 10 mg/kg [7] was 89%. For the same compound, the inhibition in vivo at 3 mg/kg [8] was 81%, the inhibition in vivo at 3 mg/kg [9] was 81% and the inhibition in vivo at 3 mg/kg [10] was 81%. For the same compound, the inhibition in vivo at 1 mg/kg [12] was 74%, the inhibition in vivo at 1 mg/kg [13] was 72% and the inhibition in vivo at 1 mg/kg [14] was 70%. The inhibition in vivo at 10 mg/kg [11] was 89%.

CCCc1nc(C(C)(C)O)c(C(=O)OCOC(=O)OC(C)C)n1Cc1ccc(-c2ccccc2C(=O)O)cc1 gave an inhibition in vivo at 1 mg/kg [3] of 71%, an inhibition in vivo at 1 mg/kg [4] of 71% and an inhibition in vivo at 1 mg/kg [5] of 71%.

In the case of CCCc1nc(CO)c(C(=O)O)n1Cc1ccc(-c2ccccc2-c2nn[nH]n2)cc1, the ID50 [2] is reported as 0.0062 mg/kg, the inhibition in vivo at 0.3 mg/kg [15] is reported as 76% and the inhibition in vivo at 0.3 mg/kg [16] is reported as 75%. For the same compound, the inhibition in vivo at 0.3 mg/kg [17] was 65%.

For CCCc1nc(C(C)(C)O)c(C(=O)O)n1Cc1ccc(-c2ccccc2C(=O)O)cc1, the IC50 [1] was 28 nM, the ID50 [2] was 0.056 mg/kg and the inhibition in vivo at 10 mg/kg [6] was 70%. It also gave an inhibition in vivo at 10 mg/kg [7] of 56%, an inhibition in vivo at 1 mg/kg [3] of 50% and an inhibition in vivo at 1 mg/kg [4] of 42%. The inhibition in vivo at 1 mg/kg [5] was 12%, the inhibition in vivo at 3 mg/kg [8] was 78% and the inhibition in vivo at 3 mg/kg [9] was 67%. It also gave an inhibition in vivo at 3 mg/kg [10] of 48% and an inhibition in vivo at 10 mg/kg [11] of 88%.

CCCc1nc(C(C)(C)O)c(C(=O)OCC)n1Cc1ccc(-c2ccccc2-c2nn[nH]n2)cc1 showed an ID50 [2] of 0.32 mg/kg, an inhibition in vivo at 1 mg/kg [12] of 70% and an inhibition in vivo at 1 mg/kg [13] of 72%. It also gave an inhibition in vivo at 1 mg/kg [14] of 76%.

With CCCc1nc(C(O)(CC)CC)c(C(=O)O)n1Cc1ccc(-c2ccccc2C(=O)O)cc1 the IC50 [1] was 110 nM and the ID50 [2] was 0.11 mg/kg.

With CCc1nc(C(C)(C)O)c(C(=O)O)n1Cc1ccc(-c2ccccc2-c2nnn[nH]2)cc1 the IC50 [1] was 5.3 nM.

Work on CCCc1ncc(C(=O)O)n1Cc1ccc(-c2ccccc2-c2nn[nH]n2)cc1 yielded an IC50 [1] of 9.1 nM and an ID50 [2] of 0.018 mg/kg.

CCCCc1nc(Cl)c(CO)n1Cc1ccc(-c2ccccc2-c2nnn[nH]2)cc1 [LOSARTAN] showed an ID50 [2] of 0.3 mg/kg, an inhibition in vivo at 10 mg/kg [6] of 77% and an inhibition in vivo at 10 mg/kg [7] of 85%. The inhibition in vivo at 3 mg/kg [8] was 38%, the inhibition in vivo at 3 mg/kg [9] was 35% and the inhibition in vivo at 3 mg/kg [10] was 65%. The inhibition in vivo at 1 mg/kg [12] was 12%, the inhibition in vivo at 1 mg/kg [13] was 12% and the inhibition in vivo at 1 mg/kg [14] was 32%. It also gave an inhibition in vivo at 10 mg/kg [11] of 69%.

Compound CCCc1nc(C(C)C)c(C(=O)O)n1Cc1ccc(-c2ccccc2-c2nnn[nH]2)cc1 has an IC50 [1] of 46 nM.

CCCc1nc(C(=O)O)c(C(=O)O)n1Cc1ccc(-c2ccccc2-c2nn[nH]n2)cc1 was tested, and the ID50 [2] was 0.031 mg/kg.

Compound CCCc1nc(C(C)(C)O)c(C(=O)OCC)n1Cc1ccc(-c2ccccc2-c2nnn[nH]2)cc1 has an IC50 [1] of 200 nM.

Work on CCCc1nc(CO)c(CO)n1Cc1ccc(-c2ccccc2C(=O)O)cc1 yielded an ID50 [2] of 2.1 mg/kg.

With CCCc1nc(CC)c(C(=O)O)n1Cc1ccc(-c2ccccc2-c2nn[nH]n2)cc1 the ID50 [2] was 0.019 mg/kg.
